Source: PubChem (The Scripps Research Institute Molecular Screening Center)
TAAR1 agonist – human TAAR1 agonism | 0.99% of 360,000 active | CHO RD-HGA16 TAAR1, Fluo-8 calcium fluorescence; vehicle wells 0%, saturating PEA agonist 100% | Q96RJ0 | activation, % at 3 µM;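 active means activation above the mean activation of all test compounds in the run plus 3 SD, cut at about 38% in these data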
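Repeats: no replicates (n 1) | Material: CHO-derived RD-HGA16 cells with stable Gα16 and human TAAR1 | Technique: Kinetic Fluo-8 calcium fluorescence | Schedule: 17-24 h seeding, 75 min 37 °C dye, 30 min RT | Evaluation: % activation from peak over basal fluorescence ratio, DMSO-to-PEA scaled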
OX1R antag-1 – antagonists of human orexin 1 receptor; inhibition, % at 5 µM; CHO/OX1R cells, Fluo-8 calcium fluorescence, orexin A; AID 434989; O43613; 0.43% of 330,000 active;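 active means inhibition above its plate's threshold, mean inhibition of all tested compounds on the plate plus 3 SD, cut at about 37% in these data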;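 further: 0% = orexin A challenge wells and 100% = SB-334867-A antagonist wells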
Target sequence (O43613 whole entry, looked up): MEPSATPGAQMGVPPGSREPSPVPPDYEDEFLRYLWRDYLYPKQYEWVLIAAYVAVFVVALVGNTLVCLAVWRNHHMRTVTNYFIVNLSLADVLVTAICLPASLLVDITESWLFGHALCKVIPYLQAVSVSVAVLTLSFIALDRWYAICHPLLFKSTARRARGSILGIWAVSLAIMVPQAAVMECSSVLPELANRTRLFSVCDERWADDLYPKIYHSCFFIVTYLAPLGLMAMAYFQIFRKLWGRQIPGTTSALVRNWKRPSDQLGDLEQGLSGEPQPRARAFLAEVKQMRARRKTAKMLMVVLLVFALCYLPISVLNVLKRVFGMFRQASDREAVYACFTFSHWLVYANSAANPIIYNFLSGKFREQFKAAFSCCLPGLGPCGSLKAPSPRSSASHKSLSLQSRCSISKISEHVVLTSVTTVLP
CHO parental Ca – counter-screen for OX1R antagonists: effect in parental CHO cells; parental CHO-K1, ATP-induced calcium, Fluo-8 fluorescence; inhibition, % at 5.6 µM; 0.63% of 330,000 active; AID 463079;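 active means inhibition above that plate's mean sample inhibition plus 3 SD, cut at about 26% in these data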;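 further: 0% = ATP-challenged DMSO wells and 100% = DMSO wells without ATP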
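Test system: untransfected parental CHO cell line. Compound: one dose, 5.6 µM nominal. Detection: intracellular calcium via Fluo-8 no-wash fluorescent dye. Measure: % inhibition. Benchmarks: ATP-challenged DMSO wells low, unchallenged DMSO wells high.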
OX1R antag-2 – antagonists of human orexin 1 receptor (OX1R). OX1R-expressing cells, FRET antagonist read-out. inhibition, % at 6.6 µM. O43613. 1.8% of 330,000 active; in the data active means inhibition mostly above about 38%, no sharp cut-off; inactive means mostly below about 40%;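 further: 0% = agonist challenge alone and 100% = reference antagonist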
TAAR1 antagonist – human TAAR1 antagonism. Q96RJ0. 1.5% of 360,000 active. inhibition, % at 3 µM. CHO RD-HGA16 TAAR1, Fluo-8 calcium fluorescence, antagonist;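 active means inhibition above a per-plate cutoff, the mean inhibition of test compounds on that plate plus 3 SD, cut at about 49% in these data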;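 further: 0% = DMSO plus EC80 beta-PEA response and 100% = DMSO alone without agonist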
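Test system – hTAAR1-expressing CHO RD-HGA16 cells, Gα16-coupled · Also added – β-PEA at EC80 concentration, post-compound challenge · Compound – 3 µM, single point · Incubation – dye loading 75 min at 37 °C, then 30 min room temperature · Measured by – Fluo-8 intracellular calcium dye fluorescence, real-time kinetic reads · Benchmarks – vehicle and agonist controls · Replicates – singlicate, one well per test compound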
GPR7 antag – antagonists of human GPR7 (neuropeptides B/W receptor 1) | AID 1861 | P48145 | 1.1% of 290,000 active | GPR7-expressing cells, fluorescence antagonist assay | inhibition, % at 4.4 µM; in the data active means inhibition above about 16%, passing the limit was not always enough;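 further: cells stimulated with the agonist NPW; 0% = agonist with vehicle and 100% = vehicle without agonist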
Target sequence (P48145 whole entry, looked up): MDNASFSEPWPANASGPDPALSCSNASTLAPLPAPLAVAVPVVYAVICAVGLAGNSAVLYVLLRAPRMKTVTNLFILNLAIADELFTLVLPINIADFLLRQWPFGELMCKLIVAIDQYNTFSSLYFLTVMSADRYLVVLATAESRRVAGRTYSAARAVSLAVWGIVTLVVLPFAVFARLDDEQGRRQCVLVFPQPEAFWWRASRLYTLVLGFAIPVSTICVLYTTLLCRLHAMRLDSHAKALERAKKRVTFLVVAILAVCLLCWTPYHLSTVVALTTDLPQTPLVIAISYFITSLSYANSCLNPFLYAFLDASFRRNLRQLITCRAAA
Starred values were filed as active, the others as inactive; x = not tested or not shown. Shown are actives, neighbours in structure and some others; about 4.6% of the full set was active somewhere.

SMILES	TAAR1 agonist	OX1R antag-1	CHO parental Ca	OX1R antag-2	TAAR1 antagonist	GPR7 antag
COc1cc(NC(=O)C[n+]2ccc(C(=O)c3ccccc3)cc2)cc(OC)c1	-3.3	4.9	-0.4	42.5*	4.6	x
Cc1cc(C)n2nc(-c3ccccc3)cc2n1	1.4	-10.7	-2.0	25.9	0.4	2.3
CC(=O)Nc1cccc(NC(=O)c2oc3ccccc3c2C)c1	19.3	10.8	-8.4	61.8*	24.3	-10.6
C[C@@H](C(=O)NCc1c(F)cccc1Cl)N1C(=O)N2CCc3c([nH]c4ccccc34)[C@@]2(C)C1=O	-1.4	22.1	-6.7	67.4*	26.2	6.5
Cc1ccccc1-c1cc(C(=O)Nc2sc(C(=O)OC(C)C)c(C)c2C#N)c2ccccc2n1	15.9	-10.7	0.5	45.4*	24.9	-13.8
Cc1ccc(S(=O)(=O)N2CCCC2C(=O)Nc2nc3ccccc3s2)cc1 (stereo unspecified)	x	0.8	-23.0	73.7*	x	-13.6
CCN(CC(=O)Nc1ccc(NC(C)=O)cc1)C(=O)c1oc2ccccc2c1C	3.2	-26.5	-10.5	13.9	-9.3	x
O=C(O)c1cc(-c2ccc3c(c2)OCO3)nc2ccc(Cl)cc12	0.2	-2.3	3.6	42.1	-25.6	-4.6
N#CCC(=O)N/N=C/c1cc([N+](=O)[O-])ccc1N1CCCC1	-0.3	-6.1	9.9	20.7	-10.7	18.2
Cc1cc(C)c[n+](-c2[nH]c(=O)sc2/C=N/N=C(\[O-])c2cccnc2)c1	2.6	-15.8	13.3	19.2	-25.7	-3.0
CSCCC(NS(=O)(=O)c1ccc(Cl)cc1)C(=O)OCc1c(Cl)cccc1Cl (stereo unspecified)	1.4	-8.4	-9.6	66.5*	42.3	-14.7
COc1ccc(N)cc1CN1CCN(c2ncc(Cc3ccccc3)cn2)CC1	0.6	x	x	x	-8.5	x
CC(=O)Nc1cc(OC(C)=O)c2nonc2c1OC(C)=O	21.2	2.5	-2.3	84.7*	-12.1	5.8
COCCNC(=O)C1CCC(CNS(=O)(=O)c2cccc3nsnc23)CC1 (stereo unspecified)	4.5	7.2	-3.7	24.2	-10.8	-13.4
Cc1ccc2nc(-c3ccccc3)cc(C(=O)NNC(=O)c3csc(N4CCOCC4)n3)c2c1	16.9	-25.4	-13.6	7.8	56.5*	x
COCCSc1nnc(NC(=O)C2CC(=O)N(CCc3ccc(F)cc3)C2)s1 (stereo unspecified)	4.0	-14.3	7.0	16.9	-10.5	-8.3
Cc1ccc(N=C2NC(=O)c3cc([N+](=O)[O-])ccc32)cc1	-2.0	-1.0	9.2	55.9*	-15.1	3.1
CCC(=O)Nc1ccc(NC(=O)c2oc3ccccc3c2C)cc1	14.1	-14.0	-10.3	47.1*	-2.1	-15.2
COc1ccccc1C=NN=C(NN=Cc1ccccc1OC)NN=Cc1ccccc1OC	16.4	x	x	x	52.3*	x
CCN(CC)c1ccc(/C=N/NC(=O)OC)c(O)c1	0.9	-7.2	-21.5	25.9	30.7	-1.2
CC(=O)[C@]1(O)Cc2c(O)c3c(c(O)c2[C@@H](O[C@H]2C[C@H](N)[C@H](O)[C@H](C)O2)C1)C(=O)c1ccccc1C3=O	x	42.2*	36.7*	53.5	x	x
O=C(CSc1ccccc1)Nc1nnc(C2CC2)s1	8.2	-4.2	29.8*	21.3	-23.6	15.2
CCC1CCCCN1S(=O)(=O)c1ccc(C(=O)Nc2nnc(C3CC3)o2)cc1 (stereo unspecified)	2.6	-28.2	-17.3	21.1	-21.8	-0.7
N#CC1=C(N)NC(SCc2ccc(Cl)cc2)=C(C#N)C12CCCCC2	21.6	54.3*	46.9*	25.0	61.7*	7.3
COc1cccc(CNC(=O)[C@H]2CCCN2C(=O)[C@H]2CCCN2C(=O)c2ccccc2)c1	6.2	x	x	x	-8.3	x
SMILES	TAAR1 agonist	OX1R antag-1	CHO parental Ca	OX1R antag-2	TAAR1 antagonist	GPR7 antag
CCN(CCc1ccccc1)c1ccc2c(c1)C1CC2CCN1Cc1ccccc1 (stereo unspecified)	6.7	x	x	x	-1.1	x
Cn1c2ccccc2c(=O)c2cc(NCCCN3CCOCC3)ccc21	5.9	-20.7	-27.9	58.6*	-15.3	x
O=[N+]([O-])c1ccc(Sc2nccn2Cc2ccccc2)c([N+](=O)[O-])c1	1.6	-32.6	-15.0	38.4*	-18.1	-7.2
O=C(CNC(=O)c1ccccc1Cl)N/N=C/c1ccc([N+](=O)[O-])s1	11.6	-24.5	-3.5	51.1*	-8.6	-3.6
O=C(CCC1CCCN(C(=O)c2cc(F)ccc2F)C1)N1CCN(c2ccccn2)CC1 (stereo unspecified)	2.4	x	x	x	7.1	x
C/C(=N\O)c1ccc(N2C(=O)C3CC=C(Cl)CC3C2=O)cc1 (stereo unspecified)	7.0	-2.9	-10.1	-1.1	6.5	-1.4
O=C(OCC(=O)N1CCN(C(=O)c2ccco2)CC1)c1cc(-c2ccc(Cl)c(Cl)c2Cl)nc2ccccc12	6.4	-29.7	-40.2	23.3	16.0	-11.8
Cc1cccn2c(=O)c3cc(C(=O)NCC4CCCO4)c(=N)n(Cc4cccnc4)c3nc12 (stereo unspecified)	5.5	-24.2	-3.3	60.0*	6.1	5.3
O=C(CSc1nc(Cc2ccccc2)nc2ccccc12)c1ccc2c(c1)OCCO2	5.2	-21.7	-0.1	41.4*	8.0	-1.2
CCC(Sc1nc2ccsc2c(=O)n1Cc1ccc(C(=O)O)cc1)C(=O)Nc1ccc(C)c(Cl)c1 (stereo unspecified)	12.4	25.5	31.2	5.7	57.5*	-3.2
CCCNC(=O)C1(C)CCCN(Cc2ccc(C(=O)OCC)o2)C1 (stereo unspecified)	0.8	x	x	x	-5.1	x
CCCCC(=O)Nc1ccc2c3c(cccc13)C(=O)N2CC	8.0	-20.8	-20.6	45.3*	16.5	-4.4
O=C(COc1ccccc1F)Nc1ccccc1C(=O)NC1CC1	6.8	-6.0	-6.9	8.8	51.6*	x
Cc1ccccc1S(=O)(=O)Cc1ccc(C(=O)N2CCN(c3cccc(C)c3C)CC2)o1	25.7	2.6	-4.3	16.7	73.2*	3.7
CCOc1ccccc1N(CC)C(=O)c1cc2c(s1)-c1ccccc1S(=O)(=O)C2	2.5	x	x	x	-6.3	x
CCOC(=O)C1=CCN(S(=O)(=O)c2cccc(Cl)c2)C1c1cccc(Br)c1 (stereo unspecified)	2.9	x	x	x	24.2	x
O=S1(=O)CC(O)C(O)CS1 (stereo unspecified)	1.8	x	x	x	-12.3	x
C=CCN=C1NC(c2cccc(Cl)c2)C(C(=O)OC)=C(C)N1C (stereo unspecified)	0.5	x	x	x	6.7	x
O=C(c1ccc(F)cc1)C1CCN(CCn2c(=S)[nH]c3ccccc3c2=O)CC1	x	-13.4	-17.3	14.9	x	-1.0
Cc1ccsc1C(=O)N1CCC1(C)C(=O)NS(=O)(=O)c1ccccc1 (stereo unspecified)	1.6	x	x	x	-3.1	x
COc1ccccc1C(=O)N1CCN(C(=O)[C@H]2O[C@@H](n3cnc(C(N)=O)n3)[C@H](O)[C@@H]2O)CC1	0.5	x	x	x	-6.7	x
COc1ccc(O)c(C(=O)c2cc(C(=O)NCCc3ccccc3)c(=O)n(CCc3ccccc3)c2)c1	2.5	-3.6	-1.2	36.5	51.3*	-12.5
O=C1N[C@@H](Cc2ccccc2)COC(=O)[C@H](Cc2ccc(F)cc2)CC/C=C/C[C@@H]1CC(=O)N(CCO)Cc1ccccc1	2.8	-16.6	-23.2	6.2	16.8	x
